Published values of several laboratories.
Each line is one published result; the experiments were not run side by side.
Target: Tyrosine-protein kinase Fer (FER, Homo sapiens, UniProt P16591)

Structure (SMILES)	assay	conditions	remaining binding [%]
Nc1ncc2c(n1)-c1c([nH]c3ccc(C#CC4CC4)cc13)CCCC2	binding, competition with immobilised ligand	1 µM	100
CN(CCCC(F)(F)F)c1nccc(-c2cnn3ncccc23)n1	binding	1 µM	65
O=C(NCCCN1CCOCC1)c1ccc(Nc2nccc(-c3cc4ccccc4s3)n2)cc1	binding, competition with immobilised ligand	1 µM	100
C[C@H]1CCN(c2nccc(-c3cnn4ncccc34)n2)C1	binding	1 µM	93
CO[C@H]1CC[C@H](CNc2ccc(S(=O)(=O)NC(=O)c3ccc(N4CCN(CC5=C(c6ccc(Cl)cc6)CC(C)(C)CC5)CC4)cc3Oc3cnc4[nH]ccc4c3)cc2[N+](=O)[O-])CC1	cell-free assay, competition with immobilised ligand	1 µM	67
CN(C)c1nccc(-c2cnn3ncccc23)n1	binding	1 µM	97
O=C(NC[C@@H]1[C@H]2CN(C(=O)OCc3cc(C(F)(F)F)cc(C(F)(F)F)c3)C[C@@H]12)c1ccc2[nH]nnc2c1	cell-free assay, competition with immobilised ligand	1 µM	97
F[C@@H]1CCN(c2nccc(-c3cnn4ncccc34)n2)C1	binding	1 µM	81
O=C(NCCCN1CCOCC1)c1ccc(Nc2ncc(Cl)c(-c3ccc(Cl)s3)n2)cc1	binding, competition with immobilised ligand	1 µM	86
Cc1cnn2ncc(-c3ccnc(N(C)C)n3)c2c1	binding	1 µM	92
C[C@@]1(Cc2ccc(C#N)cc2)C(=O)N(c2cc(Cl)cc(Cl)c2)c2ncc(C(=O)NC3(c4nc(C5CCC5)no4)CC3)n21	cell-free assay, competition with immobilised ligand	1 µM	100
C=CC(=O)N1CCC(C(=O)NCC(=O)N2CCN(c3nc(-c4cnc(N)nc4C(F)F)nc(N4CCOCC4)n3)CC2)CC1	binding, competition with immobilised ligand	1 µM	87
O=C(NCC1CCOCC1)c1n[nH]cc1NC(=O)c1c(F)cccc1F	binding, competition with immobilised ligand	1 µM	100
CNC(=O)[C@@H]1CC[C@@H](n2c(-c3ccc4cnccc4c3)nc3ccc(C(=O)NCc4cccc(C(N)=O)c4)cc32)C1	binding, competition with immobilised ligand	1 µM	100
O=C(c1ccc(Nc2ncc(Cl)c(-c3ccc(Cl)s3)n2)cc1)N1CCC(N2CCCC2)CC1	binding, competition with immobilised ligand	1 µM	81
Cc1c(C(=O)O)cc(-c2ccc(C3CCNCC3)cc2)c2ccc(-c3ccc(C(F)(F)F)cc3)cc12	binding, competition with immobilised ligand	1 µM	100
CCN1CCN(Cc2ccc(C(=O)Nc3ccc(C)c(Oc4ccc5c(c4)CC(=O)N5)c3)cc2C(F)(F)F)CC1	binding, competition with immobilised ligand	1 µM	100
CCC(=O)N[C@H]1CC[C@@H](C(=O)N(C)c2ccc(-c3nc4ccccc4o3)cc2)C1	cell-free assay, competition with immobilised ligand	1 µM	90
COc1ncc2cc3ccccc3nc2c1C#N	cell-free assay, competition with immobilised ligand	5 µM	100
c1cnn2ncc(-c3ccnc(N4CCC45COC5)n3)c2c1	binding	1 µM	91
CC(=O)N1CCC(c2ccc(C(=O)NC(=N)N)cc2C(F)(F)F)CC1	cell-free assay, competition with immobilised ligand	1 µM	96
